Data: ChEMBL document CHEMBL1146752, “Oxamyl dipeptide caspase inhibitors developed for the treatment of stroke” (Bioorg Med Chem Lett, 2004)

Key:
Rattus norvegicus = organism: Rattus norvegicus; assay: Inhibitory activity evaluated against rat Con A embryonic cortical neurons in cellular assay; assay type: functional
THP-1 = assay: Inhibitory activity evaluated against human THP-1 cell line in cellular assay; assay type: functional, cell-based
Summary of the method: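 Human cells (monocytes; THP-1 line) in a caspase-1-dependent cellular assay run for 24 h at 37 °C. Read-out is IC50 (µM).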

Jurkat = assay: Inhibitory activity evaluated against human jurkat cell line in cellular assay; assay type: functional, cell-based
Summary of the method: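 Human Jurkat cells, in an assay where caspase-8 is relevant but other caspases also contribute. Run for 24 h at 37 °C. Read-out is IC50 (µM).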

SKW 6.4 = assay: Inhibitory activity was evaluated against human SKW 6.4 cell line in cellular assay; assay type: functional, cell-based
Summary of the method: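 Cellular assay (Con A; SKW 6.4 cells) run for 24 h at 37 °C. Read-out is IC50 (µM).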

IC50 (THP-1) [µM] | IC50 (Jurkat) [µM] | IC50 (SKW 6.4) [µM] | Structure (SMILES) | IC50 (Rattus norvegicus) [µM]
0.27 | 0.11 | 0.58 | CC(C)[C@H](NC(=O)C(=O)Nc1c(F)cc(F)c(F)c1F)C(=O)N[C@@H](CC(=O)O)C(=O)COc1c(F)c(F)cc(F)c1F | 2.1
1.44 | 0.17 | 19.1 | CC(C)[C@H](NC(=O)C(=O)Nc1cnccn1)C(=O)N[C@@H](CC(=O)O)C(=O)COc1c(F)c(F)cc(F)c1F | 5.9
1.23 | 0.11 | 1.04 | CNC(=O)C(=O)N[C@H](C(=O)N[C@@H](CC(=O)O)C(=O)COc1c(F)c(F)cc(F)c1F)C(C)C | 7
7.71 | 1.28 | 7.8 | CCCCCCCNC(=O)C(=O)N[C@H](C(=O)N[C@@H](CC(=O)O)C(=O)COc1c(F)c(F)cc(F)c1F)C(C)C | 7
2.91 | 0.37 | 0.86 | CC(C)[C@H](NC(=O)C(=O)NC1CCCc2ccccc21)C(=O)N[C@@H](CC(=O)O)C(=O)COc1c(F)c(F)cc(F)c1F (stereo partly specified) | 2.4
0.4 | 0.31 | 1.2 | COc1ccccc1NC(=O)C(=O)N[C@H](C(=O)N[C@@H](CC(=O)O)C(=O)COc1c(F)c(F)cc(F)c1F)C(C)C | 2.5
1.43 | 0.14 | 2.2 | CC(C)[C@H](NC(=O)C(=O)Nc1ccccn1)C(=O)N[C@@H](CC(=O)O)C(=O)COc1c(F)c(F)cc(F)c1F | 9.4
1.85 | 0.0022 | 0.34 | CC(C)[C@H](NC(=O)C(=O)Nc1ccccc1C(C)(C)C)C(=O)N[C@@H](CC(=O)O)C(=O)COc1c(F)c(F)cc(F)c1F | 5.68
0.54 | 0.356 | – | CC(C)[C@H](NC(=O)C(=O)Nc1ccccc1Br)C(=O)N[C@@H](CC(=O)O)C(=O)COc1c(F)c(F)cc(F)c1F | 0.4
– | 2.5 | – | CC(C)C[C@H](NC(=O)C(=O)Nc1cccc2ccccc12)C(=O)N[C@@H](CC(=O)O)C(=O)COc1c(F)c(F)cc(F)c1F | 2.58
0.16 | 0.016 | 0.11 | CC(C)[C@H](NC(=O)C(=O)Nc1ccccc1Cl)C(=O)N[C@@H](CC(=O)O)C(=O)COc1c(F)c(F)cc(F)c1F | 0.3
0.38 | 0.136 | 1.63 | CC(C)[C@H](NC(=O)C(=O)Nc1c(F)cccc1F)C(=O)N[C@@H](CC(=O)O)C(=O)COc1c(F)c(F)cc(F)c1F | 1
6.58 | 2.35 | 9.9 | CC(C)[C@H](NC(=O)C(=O)NNc1ccccc1)C(=O)N[C@@H](CC(=O)O)C(=O)COc1c(F)c(F)cc(F)c1F | 20
3.5 | 1.55 | 18.3 | COc1cc(CNC(=O)C(=O)N[C@H](C(=O)N[C@@H](CC(=O)O)C(=O)COc2c(F)c(F)cc(F)c2F)C(C)C)cc(OC)c1OC | 9
0.22 | 0.01 | 1.96 | CC(C)[C@H](NC(=O)C(=O)Nc1cccc2cc3ccccc3cc12)C(=O)N[C@@H](CC(=O)O)C(=O)COc1c(F)c(F)cc(F)c1F | 0.85
0.16 | 0.2 | 0.48 | CC(C)[C@H](NC(=O)C(=O)Nc1ccccc1-c1ccccc1)C(=O)N[C@@H](CC(=O)O)C(=O)COc1c(F)c(F)cc(F)c1F | 2.5
1.85 | 1.15 | 2 | CC(C)[C@H](NC(=O)C(=O)Nc1cccc(Oc2ccccc2)c1)C(=O)N[C@@H](CC(=O)O)C(=O)COc1c(F)c(F)cc(F)c1F | 1.1
0.18 | 0.009 | 1.56 | CC(C)[C@H](NC(=O)C(=O)Nc1ccccc1Cc1ccccc1)C(=O)N[C@@H](CC(=O)O)C(=O)COc1c(F)c(F)cc(F)c1F | 2
1.79 | 1.76 | 0.72 | CC(C)[C@H](NC(=O)C(=O)NC12CC3CC(CC(C3)C1)C2)C(=O)N[C@@H](CC(=O)O)C(=O)COc1c(F)c(F)cc(F)c1F | 3.5
– | > 100 | > 100 | CC(C)[C@H](NC(=O)C(=O)N(C)c1cccc2ccccc12)C(=O)N[C@@H](CC(=O)O)C(=O)COc1c(F)c(F)cc(F)c1F | > 50
0.63 | 0.07 | 2.01 | CC(C)[C@H](NC(=O)C(=O)NN(C(=O)c1ccccc1)c1ccccc1)C(=O)N[C@@H](CC(=O)O)C(=O)COc1c(F)c(F)cc(F)c1F | 2.3
0.41 | 0.01 | 0.15 | CC(C)[C@H](NC(=O)C(=O)Nc1ccc(I)cc1F)C(=O)N[C@@H](CC(=O)O)C(=O)COc1c(F)c(F)cc(F)c1F | 0.7
0.57 | 0.04 | 1.19 | CC(C)[C@H](NC(=O)C(=O)Nc1cc(F)c(F)c(F)c1F)C(=O)N[C@@H](CC(=O)O)C(=O)COc1c(F)c(F)cc(F)c1F | 3.5
0.72 | 0.06 | 1.78 | CC(C)[C@H](NC(=O)C(=O)NC1CCCCC1)C(=O)N[C@@H](CC(=O)O)C(=O)COc1c(F)c(F)cc(F)c1F | 6.12
0.07 | 0.43 | 0.94 | CC(C)[C@H](NC(=O)C(=O)Nc1ccccc1)C(=O)N[C@@H](CC(=O)O)C(=O)COc1c(F)c(F)cc(F)c1F | 1.5
0.17 | > 200 | – | CC(C)[C@H](NC(=O)C(=O)NC(c1ccccc1)c1ccccc1)C(=O)N[C@@H](CC(=O)O)C(=O)COc1c(F)c(F)cc(F)c1F | 7.3
– | 0.0061 | – | CC(C)[C@H](NC(=O)C(=O)Nc1cccc2ccccc12)C(=O)N[C@@H](CC(=O)O)C(=O)COc1c(F)c(F)cc(F)c1F | 0.55
> 32 | 30.8 | – | CC(C)[C@H](NC(=O)C(=O)NOCc1ccccc1)C(=O)N[C@@H](CC(=O)O)C(=O)COc1c(F)c(F)cc(F)c1F | 15

The next lines start with the compound.

Structure (SMILES) | IC50 (THP-1) [µM] | IC50 (Jurkat) [µM] | IC50 (SKW 6.4) [µM] | IC50 (Rattus norvegicus) [µM]
CC(C)[C@H](NC(=O)C(=O)Nc1cccc2ccccc12)C(=O)N[C@@H](CC(=O)O)C(=O)COP(=O)(c1ccccc1)c1ccccc1 | 0.65 | – | – | 0.65
O=C(O)C[C@H](NC(=O)C(NC(=O)C(=O)Nc1cccc2ccccc12)C1CCCCC1)C(=O)COc1c(F)c(F)cc(F)c1F (stereo partly specified) | 1.44 | – | – | 1.5
O=C(O)C[C@H](NC(=O)C1CCC(NC(=O)C(=O)Nc2cccc3ccccc23)C1)C(=O)COc1c(F)c(F)cc(F)c1F (stereo partly specified) | 0.93 | – | – | 2.5
COC(=O)c1cc(OCC(=O)[C@H](CC(=O)O)NC(=O)[C@@H](NC(=O)C(=O)Nc2cccc3ccccc23)C(C)C)no1 | 0.28 | – | – | 9
CC(C)[C@H](NC(=O)C(=O)Nc1cccc2ccccc12)C(=O)N[C@@H](CC(=O)O)C(=O)COc1ccc(-c2ccccc2)cc1 | 1.12 | – | – | > 50
O=C(O)C[C@H](NC(=O)C(NC(=O)C(=O)Nc1cccc2ccccc12)c1ccccc1)C(=O)COc1c(F)c(F)cc(F)c1F (stereo partly specified) | 2.77 | – | – | 0.5
CC(C)[C@H](NC(=O)C(=O)Nc1cccc2ccccc12)C(=O)N[C@@H](CC(=O)O)C(=O)COc1ccnc(C(F)(F)F)n1 | 0.25 | – | – | 2
O=C(O)C[C@H](NC(=O)C1Cc2ccccc2N1C(=O)C(=O)Nc1cccc2ccccc12)C(=O)COc1c(F)c(F)cc(F)c1F (stereo partly specified) | 22.1 | – | – | 50
CC(C)[C@H](NC(=O)C(=O)Nc1cccc2ccccc12)C(=O)N[C@@H](CC(=O)O)C(=O)COc1c(F)cc(F)cc1F | – | 0.0052 | – | 0.3
CC(C)(C)C(NC(=O)C(=O)Nc1cccc2ccccc12)C(=O)N[C@@H](CC(=O)O)C(=O)COc1c(F)c(F)cc(F)c1F (stereo partly specified) | 0.27 | – | – | 2.9
CC(C)[C@H](NC(=O)C(=O)Nc1cccc2ccccc12)C(=O)N[C@@H](CC(=O)O)C(=O)COc1c(F)cccc1F | 0.48 | – | – | 0.45
O=C(O)C[C@H](NC(=O)C1CCCCN1C(=O)C(=O)Nc1cccc2ccccc12)C(=O)COc1c(F)c(F)cc(F)c1F (stereo partly specified) | – | – | – | 16
CCCCC(NC(=O)C(=O)Nc1cccc2ccccc12)C(=O)N[C@@H](CC(=O)O)C(=O)COc1c(F)c(F)cc(F)c1F (stereo partly specified) | – | – | – | 1
O=C(O)C[C@H](NC(=O)[C@H](Cc1ccccc1)NC(=O)C(=O)Nc1cccc2ccccc12)C(=O)COc1c(F)c(F)cc(F)c1F | 1.26 | – | – | 2.7
CC(C)[C@H](NC(=O)C(=O)Nc1cccc2ccccc12)C(=O)N[C@@H](CC(=O)O)C(=O)COc1cccc2ccccc12 | 3.06 | – | – | 2.7
CC(C)[C@H](NC(=O)C(=O)Nc1cccc2ccccc12)C(=O)N[C@@H](CC(=O)O)C(=O)COC(=O)c1c(Cl)cccc1Cl | – | 0.0043 | – | 0.35
CC(C)C[C@H](NC(=O)C(=O)Nc1cccc2ccccc12)C(=O)N[C@@H](CC(=O)O)C(=O)COC(=O)c1c(Cl)cccc1Cl | – | 1.3 | – | 0.5
CC(C)[C@H](NC(=O)C(=O)Nc1cccc2ccccc12)C(=O)N[C@@H](CC(=O)O)C(=O)COS(=O)c1ccccc1 (stereo partly specified) | 8.3 | – | – | > 50
O=C(O)C[C@H](NC(=O)[C@H](CCc1ccccc1)NC(=O)C(=O)Nc1cccc2ccccc12)C(=O)COc1c(F)c(F)cc(F)c1F | 7.53 | – | – | 3
CC(C)[C@H](NC(=O)C(=O)Nc1cccc2ccccc12)C(=O)N[C@@H](CC(=O)O)C(=O)COP(C)(=O)c1ccccc1 (stereo partly specified) | 0.09 | – | – | 2
CC(C)C[C@H](NC(=O)C(=O)Nc1cccc2ccccc12)C(=O)N[C@@H](CC(=O)O)C(=O)COc1c(F)cc(F)cc1F | – | 0.535 | – | 4.61
CC(C)[C@H](NC(=O)C(=O)Nc1cccc2ccccc12)C(=O)N[C@@H](CC(=O)O)C(=O)COc1ccc2ccccc2c1 | 1.93 | – | – | 7.3
